# Source: ChEMBL document CHEMBL1121366, “Synthesis and immunological activity of 5,6,6a,8,9,11a-hexahydronaphth[1',2':4,5]imidazo[2,1-b]thiazoles and 5,6,6a,9,10,11a-hexahydroanaphth[2',1':4,5]imidazo[2,1-b]thiazoles” (J Med Chem, 1980)
# Experiments:
# [1] = test system: Mus musculus; experiment: Effect on humoral immune response in mice against sheep red blood cells by the plaque-forming cell (PFC/10e6 spleen cells) method in experiment 6 at dose 3 mg/kg; type: functional
# Summary of the method: (§1)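 Male CDF1 (Balb/c × DBA/2Cr) mice, 8-10 weeks old, groups of four, were immunized iv with 1 × 10^8 SRBC in PBS. After 24 h they received a single sc inguinal dose in saline, or as a suspension in saline with 1% Me2SO. Spleens were taken 4 days later and hemolytic plaque-forming cells counted by Cunningham's method. Values are the mean of four mice ± SE, with a paired Student's t test against the control.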
# [2] = test system: Mus musculus; experiment: Tested for increase in foot-pad thickness (mm) by its effect on cellular immune response in mice against sheep red blood cells by the DHR method in experiment 15 at dose 3 mg/kg; type: functional
# Summary of the method: (§2)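 Male mice, 8–10 weeks old, ICR strain. Groups of four were sensitized with 1 × 10^8 SRBC in PBS into one hind footpad, with compound given sc in the inguinal region in saline or saline/1% Me2SO. Four days later, 1 × 10^8 SRBC were injected into the other hind footpad. Foot thickness was measured with a dial gauge just before and 24 h after this challenge, and the increase was taken as the difference. Values are the mean of four mice ± SE.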
# [3] = test system: Mus musculus; experiment: Tested for increase in foot-pad thickness (mm) by its effect on cellular immune response in mice against sheep red blood cells by DHR method in experiment 15 at dose 12 mg/kg; type: functional; summary of the method: as §2
# [4] = test system: Mus musculus; experiment: Effect on humoral immune response in mice against sheep red blood cells by the plaque-forming cell (PFC/10e6 spleen cells) method in experiment 6 at dose 12 mg/kg; type: functional; summary of the method: as §1
# [5] = test system: Mus musculus; experiment: Tested for increase in foot-pad thickness (mm) by its effect on cellular immune response in mice against sheep red blood cells by DHR method in experiment 17 at dose 12 mg/kg; type: functional
# Summary of the method: (§3)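 Male ICR mice, 8-10 weeks old, groups of four, were sensitized with 1 × 10^8 SRBC in PBS into one hind footpad and dosed sc in the inguinal region, in saline or in saline with 1% Me2SO. Four days later the other footpad was challenged with 1 × 10^8 SRBC. Foot thickness was gauged just before and 24 h after challenge, and the increase was reported as mean of four ± SE.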
# [6] = test system: Mus musculus; experiment: Effect on humoral immune response in mice against sheep red blood cells by the plaque-forming cell (PFC/10e6 spleen cells) method in experiment 8 at dose 12 mg/kg; type: functional; summary of the method: as §1
# [7] = test system: Mus musculus; experiment: Tested for increase in foot-pad thickness (mm) by its effect on cellular immune response in mice against sheep red blood cells by the DHR method in experiment 17 at dose 3 mg/kg; type: functional; summary of the method: as §3
# [8] = test system: Mus musculus; experiment: Effect on humoral immune response in mice against sheep red blood cells by the plaque-forming cell (PFC/10e6 spleen cells) method in experiment 8 at dose 3 mg/kg; type: functional; summary of the method: as §1
# [9] = (§4) Acute lethal dose was determined in mice upon intravenous administration; type: ADME, organism-based; conditions: mouse, in vivo
# Summary of the method: (§5)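 Male mice, 8–10 weeks old, CDF1 (Balb/c × DBA/2Cr). Groups of six dosed once, either iv or sc. Three to five dose levels were chosen from 400, 300, 150, 80, 40, 20 and 10 mg/kg. LD50 was calculated by the Litchfield–Wilcoxon method. Vehicle was saline or saline with 1% Me2SO, depending on compound.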
# [10] = test system: Mus musculus; experiment: Effect on humoral immune response in mice against sheep red blood cells by the plaque-forming cell (PFC/10e6 spleen cells) method in experiment 4 at dose 12 mg/kg; type: functional; summary of the method: as §1
# [11] = test system: Mus musculus; experiment: Effect on humoral immune response in mice against sheep red blood cells by the plaque-forming cell (PFC/10e6 spleen cells) method in experiment 4 at dose 3 mg/kg; type: functional; summary of the method: as §1
# [12] = test system: Mus musculus; experiment: Tested for increase in foot-pad thickness (mm) by its effect on cellular immune response in mice against sheep red blood cells by the DHR method in experiment 13 at dose 3 mg/kg; type: functional; summary of the method: as §3
# [13] = test system: Mus musculus; experiment: Tested for increase in foot-pad thickness (mm) by its effect on cellular immune response in mice against sheep red blood cells by DHR method in experiment 13 at dose 12 mg/kg; type: functional; summary of the method: as §3
# [14] = test system: Mus musculus; experiment: Effect on humoral immune response in mice against sheep red blood cells by the plaque-forming cell (PFC/10e 6 spleen cells) method in experiment 9 at dose 3 mg/kg; type: functional; summary of the method: as §1
# [15] = test system: Mus musculus; experiment: Effect on humoral immune response in mice against sheep red blood cells by the plaque-forming cell (PFC/10e 6 spleen cells) method in experiment 9 at dose 12 mg/kg; type: functional; summary of the method: as §1
# [16] = test system: Mus musculus; experiment: Effect on humoral immune response in mice against sheep red blood cells by the plaque-forming cell (PFC/10e 6 spleen cells) method in experiment 2 at dose 12 mg/kg; type: functional
# Summary of the method: (§6)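 Male ICR mice, 8-10 weeks old, groups of four, were immunized iv with 1 × 10^8 SRBC in PBS. After 24 h they received a single sc inguinal dose in saline, or as a suspension in saline with 1% Me2SO. Splenic hemolytic plaque-forming cells were counted 4 days later by Cunningham's method. Values are the mean of four ± SE, with a paired t test against the control.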
# [17] = test system: Mus musculus; experiment: Tested for increase in foot-pad thickness (mm) by its effect on cellular immune response in mice against sheep red blood cells by the DHR method in experiment 11 at dose 3 mg/kg; type: functional; summary of the method: as §3
# [18] = test system: Mus musculus; experiment: Effect on humoral immune response in mice against sheep red blood cells by the plaque-forming cell (PFC/10e 6 spleen cells) method in experiment 2 at dose 3 mg/kg; type: functional; summary of the method: as §6
# [19] = test system: Mus musculus; experiment: Tested for increase in foot-pad thickness (mm) by its effect on cellular immune response in mice against sheep red blood cells by DHR method in experiment 11 at dose 12 mg/kg; type: functional; summary of the method: as §3
# [20] = test system: Mus musculus; experiment: Acute lethal dose was determined in mice upon subcutaneous administration; type: ADME, organism-based; conditions: in vivo, sc; summary of the method: as §5
# [21] = test system: Mus musculus; experiment: Effect on humoral immune response in mice against sheep red blood cells by the plaque-forming cell (PFC/10e 6 spleen cells) method in experiment 1 at dose 12 mg/kg; type: functional; summary of the method: as §1
# [22] = test system: Mus musculus; experiment: Effect on humoral immune response in mice against sheep red blood cells by the plaque-forming cell (PFC/10e 6 spleen cells) method in experiment 1 at dose 3 mg/kg; type: functional; summary of the method: as §1
# [23] = test system: Mus musculus; experiment: Tested for increase in foot-pad thickness (mm) by its effect on cellular immune response in mice against sheep red blood cells by the DHR method in experiment 10 at dose 3 mg/kg; type: functional; summary of the method: as §3
# [24] = test system: Mus musculus; experiment: as §4; type: ADME, organism-based; conditions: in vivo; summary of the method: as §5
# [25] = test system: Mus musculus; experiment: Tested for increase in foot-pad thickness (mm) by its effect on cellular immune response in mice against sheep red blood cells by DHR method in experiment 10 at dose 3 mg/kg; type: functional; summary of the method: as §3
smiles,measurement,setting,value
Brc1ccc2c(c1)C1C(CC2)N=C2SCCN21 (configuration not stated),PFC,[1],980
same,Increase in footpad thickness,[2],0.35 mm
same,Increase in footpad thickness,[3],0.38 mm
same,PFC,[4],870
C[C@@H]1SC2=NC3c4ccccc4CCC3N2[C@@]1(O)c1ccccc1 (some centres not stated),Increase in footpad thickness,[5],0.52 mm
same,PFC,[6],1120
same,Increase in footpad thickness,[7],0.28 mm
same,PFC,[8],550
same,LD50,[9],170 mg/kg
Clc1ccc2c(c1)CCC1N=C3SCCN3C21 (configuration not stated),PFC,[10],1700
same,PFC,[11],1880
same,Increase in footpad thickness,[12],0.27 mm
same,Increase in footpad thickness,[13],0.28 mm
CC1=C(c2ccccc2)N2C(=NC3c4ccccc4CCC32)S1 (configuration not stated),Increase in footpad thickness,[5],0.32 mm
same,PFC,[14],740
same,PFC,[15],470
same,Increase in footpad thickness,[7],0.2 mm
Clc1ccc2c(c1)CCC1C2N=C2SCCN21 (cis isomer),PFC,[10],970
same,PFC,[11],1560
same,Increase in footpad thickness,[12],0.26 mm
same,Increase in footpad thickness,[13],0.33 mm
Brc1ccc2c(c1)C1N=C3SCCN3C1CC2 (cis isomer),PFC,[1],960
same,Increase in footpad thickness,[2],0.36 mm
same,Increase in footpad thickness,[3],0.45 mm
same,PFC,[4],1495
c1ccc2c(c1)CCC1N=C3SCCN3C21 (stereo in doubt),PFC,[16],1610
same,Increase in footpad thickness,[17],0.37 mm
same,PFC,[18],1800
same,Increase in footpad thickness,[19],0.38 mm
same,LD50,[20],68 mg/kg
same,LD50,[9],20 mg/kg
c1ccc2c(c1)CCC1C2N=C2SCCN21 (stereo in doubt),PFC,[21],860
same,PFC,[22],1220
same,Increase in footpad thickness,[23],0.42 mm
same,LD50,[20],116 mg/kg
same,LD50,[24],27 mg/kg
same,Increase in footpad thickness,[25],0.44 mm
